# Experimental data taken from publication PMC2659760 (The Journal of organic chemistry, 2009).
# pIC50: −log10 of the molar value. Entries after “also recorded” stand apart in the source; their conditions may differ. Where two headings read alike, the source gives them in different places.
# Columns and labels:
# [1] = system: rat liver monoamine oxidase (MAO-B); assay: Selectivity: initial oxidation velocity with rat liver MAO-B; assay type: biochemical; conditions: for V0: 30 °C, 250 nm, rat liver mitochondria
# Outline: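 MAO-B source: isolated rat liver mitochondria, protein by biuret (BSA standard). Thawed suspension in mannitol/sucrose/MOPS pH 7.4 diluted with 0.1 M pH 7.2 phosphate containing 0.25% Triton X-100, warmed to 30 °C. Aliquot added to 20 µM test amine (0.1 M phosphate) or 5 mM benzylamine (50 mM phosphate). A250 followed 30 s at 30 °C; rates via extinction coefficients.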
# [2] = biological target: T1, Pichia pastoris lysyl oxidase (PPLO) (Komagataella pastoris, UniProt Q96X16); assay: Selectivity: initial oxidation velocity with PPLO; assay type: biochemical; conditions: for V0: 30 °C, 250 nm
# T1 sequence (Q96X16 19-787): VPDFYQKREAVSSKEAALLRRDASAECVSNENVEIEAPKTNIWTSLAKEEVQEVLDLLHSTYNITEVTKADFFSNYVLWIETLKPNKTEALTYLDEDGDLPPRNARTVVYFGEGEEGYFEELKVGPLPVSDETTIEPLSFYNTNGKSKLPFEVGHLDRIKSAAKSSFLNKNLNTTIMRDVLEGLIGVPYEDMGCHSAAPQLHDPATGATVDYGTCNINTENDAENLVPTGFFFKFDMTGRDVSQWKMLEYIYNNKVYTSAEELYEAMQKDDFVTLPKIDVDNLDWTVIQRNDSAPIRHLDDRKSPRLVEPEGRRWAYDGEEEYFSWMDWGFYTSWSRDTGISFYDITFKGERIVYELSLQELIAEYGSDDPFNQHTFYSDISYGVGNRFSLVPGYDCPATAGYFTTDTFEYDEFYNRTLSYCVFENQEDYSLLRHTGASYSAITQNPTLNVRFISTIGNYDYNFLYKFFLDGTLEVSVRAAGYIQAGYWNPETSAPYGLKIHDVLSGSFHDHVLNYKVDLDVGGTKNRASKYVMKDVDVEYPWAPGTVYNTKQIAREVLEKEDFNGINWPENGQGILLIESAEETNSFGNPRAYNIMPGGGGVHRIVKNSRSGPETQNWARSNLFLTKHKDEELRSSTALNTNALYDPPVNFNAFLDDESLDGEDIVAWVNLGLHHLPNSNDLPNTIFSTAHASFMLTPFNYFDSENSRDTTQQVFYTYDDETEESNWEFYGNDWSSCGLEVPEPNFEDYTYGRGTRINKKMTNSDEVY
# Outline: (§1)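 Purified enzyme was diluted into 20 µM fluorogenic amine substrate in 0.1 M pH 7.2 phosphate buffer, or into 5 mM benzylamine in 50 mM pH 7.2 phosphate buffer, at 30 °C. Absorbance at 250 nm was followed for 30 s. Slopes were converted to nM s−1 using extinction coefficients of the aldehyde products at 250 nm.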
# [3] = biological target: Arthrobacter globiformis amine oxidase (AGAO) (Arthrobacter globiformis, UniProt P46881); assay: Selectivity: initial oxidation velocity with AGAO; assay type: biochemical; conditions: for V0: 30 °C, 250 nm
# Outline: as §1
# BPAO [4] = biological target: T2, BPAO (Bos taurus, UniProt Q29437); assay: Selectivity: initial oxidation velocity with BPAO; assay type: biochemical, bovine; conditions: for V0: 30 °C, 250 nm
# T2 sequence (Q29437 17-762): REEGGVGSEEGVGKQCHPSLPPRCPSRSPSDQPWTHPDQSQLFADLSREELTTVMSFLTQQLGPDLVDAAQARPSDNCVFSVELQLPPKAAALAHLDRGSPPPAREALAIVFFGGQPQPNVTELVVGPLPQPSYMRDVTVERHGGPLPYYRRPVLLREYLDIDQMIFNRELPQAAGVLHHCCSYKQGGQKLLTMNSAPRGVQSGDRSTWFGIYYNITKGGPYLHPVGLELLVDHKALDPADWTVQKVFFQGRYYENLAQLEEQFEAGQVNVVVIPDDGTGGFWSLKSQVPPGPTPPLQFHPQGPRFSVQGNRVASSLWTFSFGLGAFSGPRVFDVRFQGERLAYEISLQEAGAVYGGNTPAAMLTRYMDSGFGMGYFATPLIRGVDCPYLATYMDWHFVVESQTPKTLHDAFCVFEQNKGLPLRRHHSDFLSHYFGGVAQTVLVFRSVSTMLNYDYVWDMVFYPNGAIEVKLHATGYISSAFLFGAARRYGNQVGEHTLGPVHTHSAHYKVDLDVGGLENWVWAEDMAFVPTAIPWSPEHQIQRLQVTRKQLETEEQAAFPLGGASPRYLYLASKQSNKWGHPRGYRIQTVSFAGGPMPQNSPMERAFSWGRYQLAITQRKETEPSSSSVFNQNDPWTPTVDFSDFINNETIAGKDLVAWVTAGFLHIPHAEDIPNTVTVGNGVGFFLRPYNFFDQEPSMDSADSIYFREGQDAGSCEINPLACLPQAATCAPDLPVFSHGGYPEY
# Outline: as §1
# [5] = biological target: T3, bovine plasma amine oxidase (BPAO) (Bos taurus, UniProt Q29437); assay: Substrate activity with BPAO; assay type: biochemical; conditions: kcat/Km relative to BA = 1
# T3 sequence (Q29437 17-762): T2 sequence (Q29437 17-762)
# [6] = biological target: T4, porcine kidney diamine oxidase (pkDAO) (Sus scrofa, UniProt Q9TRC7); assay: Selectivity: initial oxidation velocity with pkDAO; assay type: biochemical; conditions: for V0: 37 °C, 250 nm
# T4 sequence (Q9TRC7 25-755): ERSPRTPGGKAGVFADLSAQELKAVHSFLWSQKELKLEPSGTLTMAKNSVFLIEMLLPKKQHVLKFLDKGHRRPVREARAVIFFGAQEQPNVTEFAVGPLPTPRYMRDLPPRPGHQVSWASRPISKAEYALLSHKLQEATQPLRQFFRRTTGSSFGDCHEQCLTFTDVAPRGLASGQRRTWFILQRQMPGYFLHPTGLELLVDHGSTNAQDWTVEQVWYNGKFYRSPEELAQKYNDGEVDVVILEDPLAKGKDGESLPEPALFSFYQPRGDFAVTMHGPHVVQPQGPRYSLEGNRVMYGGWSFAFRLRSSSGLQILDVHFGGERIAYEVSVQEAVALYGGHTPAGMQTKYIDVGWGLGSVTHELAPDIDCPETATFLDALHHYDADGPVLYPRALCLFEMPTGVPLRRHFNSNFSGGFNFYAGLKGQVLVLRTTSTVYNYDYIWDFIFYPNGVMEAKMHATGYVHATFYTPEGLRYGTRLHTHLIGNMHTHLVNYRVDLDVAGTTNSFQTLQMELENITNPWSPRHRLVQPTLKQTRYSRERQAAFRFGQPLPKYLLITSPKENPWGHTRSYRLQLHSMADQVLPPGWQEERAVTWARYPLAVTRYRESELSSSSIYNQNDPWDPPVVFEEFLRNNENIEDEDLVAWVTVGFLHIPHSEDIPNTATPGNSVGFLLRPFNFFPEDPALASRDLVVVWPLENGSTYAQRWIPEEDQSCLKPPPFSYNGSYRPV
# Outline: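 Porcine kidney DAO (from 10 mg/mL stock) in 0.1 M pH 7.2 phosphate buffer, equilibrated at 37 °C. Test amine (final 20 µM) or p-xylylenediamine (final 1.5 mM) was added. Absorbance at 250 nm was read for 30 s at 37 °C. Rates were computed using a literature extinction coefficient for p-(aminomethyl)benzaldehyde.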
# Solubility = assay type: physicochemical
# BPAO [7] = biological target: T2, BPAO; conditions: ref 8d, cited from earlier work
# BPAO [8] = biological target: T2, BPAO; assay: Inhibition of BPAO evaluated with the new fluorometric assay; assay type: biochemical, bovine
# Outline: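 BPAO (50 nM) in 0.1 M pH 7.2 phosphate buffer, held 5 min at 2 °C, then given test inhibitor (final 1–10 µM; repeat at 30 °C with 0.125–2 µM). Aliquots taken over time and assayed at 30 °C: 10 µM fluorogenic amine substrate, emission 453 nm (λex 350 nm), 30 s. Residual activity relative to an inhibitor-free control; t1/2 per concentration fed Kitz–Wilson plot.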
# [9] = BA 5 mM in 50 mM pH 7.2 phosphate buffer
# [10] = 12 20 µM in 0.1 M pH 7.2 phosphate buffer
smiles,measurement,setting,value
"NCc1ccccc1 [BA, benzylamine, reference compound]",V0,[1]; [9],103.1 nM/s
same,V0,[2]; [9],67.2 nM/s
same,V0,[3]; [9],54.7 nM/s
same,V0,BPAO [4]; [9],82.8 nM/s
same,relative activity,[5]; UV-vis spectrophotometry,1
"NCc1ccc(CN)cc1 [PXDA, p-xylylenediamine, reference compound]",V0,[6]; PXDA 1.5 mM in 0.1 M pH 7.2 phosphate buffer,51.8 nM/s
"COc1ccc2cc(CN)ccc2c1.Cl [compound 1, 6-Methoxy-2-naphthalenemethaneamine hydrochloride]",solubility (in words),Solubility,poor solubility; also recorded: poorly soluble
same,relative activity,[5]; UV-vis spectrophotometry,2.2
same,relative activity,[5]; fluorescence spectrophotometry,2.2
"Cl.Cl.NCCOc1ccc2cc(CN)ccc2c1 [compound 9, 2-(6-(Aminomethyl)naphthalen-2-yloxy)ethylamine dihydrochloride]",relative activity,[5]; fluorescence spectrophotometry,2.9×10^2
"CNCCOc1ccc2cc(CN)ccc2c1.Cl.Cl [compound 10, (2-(6-(Aminomethyl)naphthalen-2-yloxy)ethyl)methylamine dihydrochloride]",relative activity,[5]; fluorescence spectrophotometry,1.5×10^3
"CN(C)CCOc1ccc2cc(CN)ccc2c1.Cl.Cl [compound 11, (2-(6-(Aminomethyl)naphthalen-2-yloxy)ethyl)dimethylamine dihydrochloride]",relative activity,[5]; fluorescence spectrophotometry,3.1×10^3
"C[N+](C)(C)CCOc1ccc2cc(CN)ccc2c1.Cl.[Cl-] [compound 12, (2-(6-(Aminomethyl)naphthalen-2-yloxy)ethyl)trimethylammonium chloride hydrochloride]",substrate activity with pkDAO (in words),[6],no significant substrate activity
same,V0,[6]; [10],1.0 nM/s
same,substrate activity with pkDAO (in words),[6]; listed as ANETA,not a substrate
same,substrate activity with MAO-B (in words),[1],no significant substrate activity
same,V0,[1]; [10],0.6 nM/s
same,substrate activity with MAO-B (in words),[1]; listed as ANETA,not a substrate
same,V0,[2]; [10],24.8 nM/s
same,substrate activity with PPLO (in words),[2]; compared with BPAO,comparable rate
same,substrate activity with AGAO (in words),[3],no significant substrate activity
same,V0,[3]; [10],1.3 nM/s
same,substrate activity with BPAO (in words),BPAO [4],metabolized quickly
same,V0,BPAO [4]; [10],62.3 nM/s
same,substrate activity with BPAO (in words),BPAO [4]; listed as ANETA,good substrate
same,relative activity,[5]; fluorescence spectrophotometry,5.4×10^3
"C=C=CCN [compound 29, 1-Amino-2,3-butadiene]",slope of the Kitz and Wilson plot,"BPAO [7]; BA assay, 2 °C",10.2
same,pIC50,"BPAO [7]; read-out: 5 min IC50, BA assay with 1 µM BPAO, previous estimation",5.90
same,slope of the Kitz and Wilson plot,"BPAO [8]; inactivation at 2 °C, BPAO 50 nM",10.8
same,pIC50,"BPAO [8]; read-out: 5 min IC50, 30 °C",6.60
same,pIC50,"BPAO [8]; read-out: 10 min IC50, 30 °C",6.90
